{"data": "Assay results of several laboratories"}
{"Structure (SMILES)": "O=C(NCCc1c[nH]c2ccccc12)C(=O)c1cn(Cc2ccc(F)cc2)c2ccccc12", "target or system": "C4-2", "assay": "cell growth or viability, MTT", "quantity": "IC50", "result": "> 100 µM"}
{"Structure (SMILES)": "C[C@]12CCC(=O)C(O)=C1CC[C@@H]1[C@@H]2CC[C@]2(C)C(=O)CC[C@@H]12", "target or system": "HN-6", "assay": "cell growth or viability", "conditions": "72 h", "quantity": "IC50", "result": "> 20 µM"}
{"Structure (SMILES)": "Cn1cnc2nc(NCc3ccc(Cl)c(Cl)c3)[nH]c(=O)c21", "target or system": "Lactobacillus acidophilus", "assay": "microbial growth, agar dilution", "conditions": "48 h", "quantity": "MIC", "result": "8 µg/mL"}
{"Structure (SMILES)": "COC(=O)c1cc(-c2cccc(NC(=O)Nc3cccc(Cl)c3Cl)c2)on1", "target or system": "Escherichia coli", "assay": "microbial growth, broth dilution", "test system": "ATCC25922", "quantity": "MIC", "result": "> 64 µg/mL"}
{"Structure (SMILES)": "Cc1ccc2[nH]c3c(c2c1)CCCC3NCCc1ccc(Br)cc1 (stereo not drawn)", "target or system": "Micrococcus luteus", "assay": "microbial growth, broth dilution", "test system": "DSM1790", "quantity": "MIC", "result": "2 µg/mL"}
{"Structure (SMILES)": "COC(=O)c1cc(-c2cccc(NC(=O)Nc3ccc(Cl)c(Cl)c3)c2)on1", "target or system": "Escherichia coli", "assay": "microbial growth, broth dilution", "test system": "ATCC25922", "quantity": "MIC", "result": "> 64 µg/mL"}
{"Structure (SMILES)": "CSc1ncnc2c1ncn2[C@@H]1O[C@H](CO)[C@@H](O)[C@H]1O", "target or system": "Severe acute respiratory syndrome coronavirus", "assay": "plaque formation, inhibitor", "test system": "Vero C1008", "quantity": "IC50", "result": "> 300 µM"}
{"Structure (SMILES)": "CCCCCCNC(=S)Nc1cccc(-c2cc(C(=O)OC)no2)c1", "target or system": "Escherichia coli", "assay": "microbial growth, broth dilution", "test system": "ATCC25922", "quantity": "MIC", "result": "> 64 µg/mL"}
{"Structure (SMILES)": "OCC(CO)CCn1cnc2c(Cl)ncnc21", "target or system": "Severe acute respiratory syndrome coronavirus", "assay": "plaque formation, inhibitor", "test system": "Vero C1008", "quantity": "IC50", "result": "> 300 µM"}
{"Structure (SMILES)": "Nc1ncnc2c([C@@H]3N[C@H](CO)[C@@H](O)[C@H]3O)c[nH]c12", "target or system": "Severe acute respiratory syndrome coronavirus", "assay": "viral replication, inhibitor", "test system": "Vero 76", "conditions": "0.3 µM", "quantity": "inhibition", "result": "0.9%"}
{"Structure (SMILES)": "OC[C@H]1O[C@@H](n2cnc3c(Cl)ncnc32)C[C@@H]1O", "target or system": "Severe acute respiratory syndrome coronavirus", "assay": "plaque formation, inhibitor", "test system": "Vero C1008", "quantity": "IC50", "result": "> 300 µM"}
{"Structure (SMILES)": "O=C(NCCc1c[nH]c2ccccc12)C(=O)c1cn(Cc2ccc(Cl)cc2)c2ccc(Br)cc12", "target or system": "C4-2", "assay": "cell growth or viability, MTT", "quantity": "IC50", "result": "> 100 µM"}
{"Structure (SMILES)": "COC(=O)c1cc(-c2cccc(NC(=S)Nc3ccc(OC)cc3)c2)on1", "target or system": "Escherichia coli", "assay": "microbial growth, broth dilution", "test system": "ATCC25922", "quantity": "MIC", "result": "> 64 µg/mL"}
{"Structure (SMILES)": "c1cc2c(ccc3c4c([nH]c32)CCCC4)cn1", "target or system": "MDA-MB-468", "assay": "cell growth or viability, MTT", "quantity": "IC50", "result": "7.9 µM"}
{"Structure (SMILES)": "Nc1nc(Cl)c2ncn([C@@H]3O[C@H](CO)[C@@H](O)[C@H]3O)c2n1", "target or system": "Severe acute respiratory syndrome coronavirus", "assay": "plaque formation, inhibitor", "test system": "Vero C1008", "quantity": "IC50", "result": "> 300 µM"}
